Measured values published in ChEMBL document CHEMBL1138325, “Design, synthesis, in vitro, and in vivo characterization of phenylpiperazines and pyridinylpiperazines as potent and selective antagonists of the melanocortin-4 receptor” (J Med Chem, 2007).

How the values were obtained:
Melanocortin receptor 4 [1] = target: T1, Melanocortin receptor 4 (Homo sapiens, UniProt P32245); assay: Displacement of [125I]NDPMSH from human MC4R expressed in HEK293 cells; format: cell-based
[2] = target: Growth hormone secretagogue receptor type 1 (Homo sapiens, UniProt Q92847); assay: Agonist activity at GHSR; format: functional
[3] = Ratio of drug level in brain to plasma in CD1 mouse at 5 mg/kg, iv after 4 hrs; format: ADME, organism-based; parameters: dose 5 mg/kg, route intravenous; conditions: brain and plasma, read-out: BPR
[4] = Apparent permeability from apical to basolateral side of Caco-2 cells; format: ADME, cell-based; conditions: human
Method in brief: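 Caco-2 monolayer permeability, with Papp measured in the apical-to-basolateral direction.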

[5] = Cmax in CD1 mouse at 10 mg/kg, po after 6 hrs; format: ADME, organism-based; parameters: dose 10 mg/kg, route oral; conditions: in vivo
Method in brief: (§1)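 CD-1 mice, three animals, dosed i.v. at 5 mg/kg and by oral gavage at 10 mg/kg. Plasma CL, Vd, t1/2, Cmax, Tmax, oral AUC and F% were derived. Brain concentrations and brain/plasma ratios at 1 and 4 h were taken from the i.v. dosing.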

[6] = target: T2, Melanocyte-stimulating hormone receptor (Homo sapiens, UniProt Q01726); assay: Displacement of [125I]NDPMSH from human MC1R expressed in HEK293 cells; format: cell-based
Target sequence in this assay (Q01726 whole entry): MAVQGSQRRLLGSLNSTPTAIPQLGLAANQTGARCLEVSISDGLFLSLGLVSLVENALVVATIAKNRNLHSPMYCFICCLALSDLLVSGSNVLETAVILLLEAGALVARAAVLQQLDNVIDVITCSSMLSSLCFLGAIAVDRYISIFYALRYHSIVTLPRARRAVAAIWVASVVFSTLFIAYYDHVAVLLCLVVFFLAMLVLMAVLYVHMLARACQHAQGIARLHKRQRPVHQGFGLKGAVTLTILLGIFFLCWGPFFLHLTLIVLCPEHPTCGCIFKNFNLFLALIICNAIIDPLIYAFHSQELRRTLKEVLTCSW

[7] = Cmax in Sprague-Dawley rat at 10 mg/kg, po; format: ADME, organism-based; parameters: dose 10 mg/kg, route oral; conditions: in vivo
[8] = Drug level in Sprague-Dawley rat brain at 10 mg/kg, po after 4 hrs; format: ADME, organism-based; parameters: dose 10 mg/kg, route oral; conditions: read-out: Drug uptake
[9] = Ratio of drug level in brain to plasma in Sprague-Dawley rat at 10 mg/kg, po after 1 hr; format: ADME, organism-based; parameters: dose 10 mg/kg, route oral; conditions: brain and plasma, read-out: BPR
Method in brief: (§2)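 Sprague–Dawley rats, three animals per route; i.v. dose 5 mg/kg and oral 10 mg/kg. Brain concentrations and brain/plasma ratios taken from the oral dosing at 1 and 4 h post-dose.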

[10] = AUC in Sprague-Dawley rat at 10 mg/kg, po; format: ADME, organism-based; parameters: dose 10 mg/kg, route oral; conditions: plasma
Melanocortin receptor 5 = Melanocortin receptor 5 (Homo sapiens, UniProt P33032); assay: Displacement of [125I]NDPMSH from human MC5R expressed in HEK293 cells; format: cell-based
[11] = Distribution coefficient, log D by shake flask method; format: physicochemical; conditions: octanol/water
Method in brief: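 LogD measured by the shake-flask method; described elsewhere in the paper as lipophilicity at pH 7.4.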

[12] = Volume of distribution in Sprague-Dawley rat at 2.5 mg/kg, iv and 10 mg/kg, po; format: ADME, organism-based; conditions: in vivo
Method in brief: (§3)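 Sprague–Dawley rats, three animals per route; i.v. given at 2.5 mg/kg and oral at 10 mg/kg; plasma PK parameters calculated from these dosings.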

[13] = Oral bioavailability in Sprague-Dawley rat at 10 mg/kg, po; format: ADME, organism-based; conditions: in vivo; method in brief: as §2
Melanocortin receptor 4 [14] = target: T1, Melanocortin receptor 4; assay: Antagonist activity at human MC4R expressed in HEK293 cells assessed as inhibition of alpha-MSH-stimulated cAMP production; format: functional, cell-based
[15] = Clearance in Sprague-Dawley rat at 2.5 mg/kg, iv and 10 mg/kg, po; format: ADME, organism-based; conditions: in vivo
Method in brief: (§4)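 Sprague–Dawley rats, three animals, dosed i.v. at 2.5 mg/kg and orally at 10 mg/kg. CL and t1/2 were derived from the plasma profile.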

Melanocortin receptor 3 = Melanocortin receptor 3 (Homo sapiens, UniProt P41968); assay: Displacement of [125I]NDPMSH from human MC3R expressed in HEK293 cells; format: cell-based
[16] = Half life in Sprague-Dawley rat at 2.5 mg/kg, iv and 10 mg/kg, po; format: ADME, organism-based; conditions: in vivo; method in brief: as §4
[17] = Ratio of drug level in brain to plasma in Sprague-Dawley rat at 10 mg/kg, po after 4 hrs; format: ADME, organism-based; parameters: dose 10 mg/kg, route oral; conditions: brain and plasma, read-out: BPR; method in brief: as §2
[18] = Drug level in Sprague-Dawley rat brain at 10 mg/kg, po after 1 hr; format: ADME, organism-based; parameters: dose 10 mg/kg, route oral; conditions: read-out: Drug uptake
[19] = Tmax in Sprague-Dawley rat at 2.5 mg/kg, iv and 10 mg/kg, po; format: ADME, organism-based; conditions: in vivo; method in brief: as §3
[20] = AUC in CD1 mouse at 10 mg/kg, po; format: ADME, organism-based; parameters: dose 10 mg/kg, route oral; conditions: plasma; method in brief: as §1
[21] = target: T2, Melanocyte-stimulating hormone receptor; assay: Displacement of [125I]NDPMSH from human MC1R expressed in HEK293 cells at 10 uM; format: cell-based
Target sequence in this assay (Q01726 whole entry, looked up): as the sequence (Q01726 whole entry) above

[22] = Bioavailability in CD1 mouse at 10 mg/kg, po; format: ADME, organism-based; conditions: in vivo; method in brief: as §1
[23] = Drug level in CD1 mouse brain at 5 mg/kg, iv after 4 hrs; format: ADME, organism-based; parameters: dose 5 mg/kg, route intravenous; conditions: read-out: Drug uptake; method in brief: as §1
[24] = Clearance in CD1 mouse at 5 mg/kg, iv; format: ADME, organism-based; parameters: dose 5 mg/kg, route intravenous; conditions: in vivo; method in brief: as §1
[25] = Tmax in CD1 mouse at 10 mg/kg, po; format: ADME, organism-based; parameters: dose 10 mg/kg, route oral; conditions: in vivo
Method in brief: (§5)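 CD-1 mice, three animals per route; single i.v. dose at 5 mg/kg and oral gavage at 10 mg/kg. Plasma PK parameters derived; brain concentrations and brain/plasma ratios taken from the i.v. dosing at 1 and 4 h.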

[26] = Ratio of drug level in brain to plasma in CD1 mouse at 5 mg/kg, iv after 1 hr; format: ADME, organism-based; parameters: dose 5 mg/kg, route intravenous; conditions: brain and plasma, read-out: BPR
[27] = Drug level in CD1 mouse brain at 5 mg/kg, iv after 1 hr; format: ADME, organism-based; parameters: dose 5 mg/kg, route intravenous; conditions: read-out: Drug uptake; method in brief: as §1
[28] = Volume of distribution in CD1 mouse at 5 mg/kg, iv; format: ADME, organism-based; parameters: dose 5 mg/kg, route intravenous; conditions: in vivo; method in brief: as §5
[29] = Half life in CD1 mouse at 5 mg/kg, iv; format: ADME, organism-based; parameters: dose 5 mg/kg, route intravenous; conditions: in vivo; method in brief: as §1
[30] = Volume of distribution in Sprague-Dawley rat at 5 mg/kg, iv and 10 mg/kg, po; format: ADME, organism-based; conditions: in vivo; method in brief: as §2
[31] = Tmax in Sprague-Dawley rat at 5 mg/kg, iv and 10 mg/kg, po; format: ADME, organism-based; conditions: in vivo; method in brief: as §2
[32] = Clearance in Sprague-Dawley rat at 5 mg/kg, iv and 10 mg/kg, po; format: ADME, organism-based; conditions: in vivo
[33] = Half life in Sprague-Dawley rat at 5 mg/kg, iv and 10 mg/kg, po; format: ADME, organism-based; conditions: in vivo

T1 sequence (P32245 whole entry): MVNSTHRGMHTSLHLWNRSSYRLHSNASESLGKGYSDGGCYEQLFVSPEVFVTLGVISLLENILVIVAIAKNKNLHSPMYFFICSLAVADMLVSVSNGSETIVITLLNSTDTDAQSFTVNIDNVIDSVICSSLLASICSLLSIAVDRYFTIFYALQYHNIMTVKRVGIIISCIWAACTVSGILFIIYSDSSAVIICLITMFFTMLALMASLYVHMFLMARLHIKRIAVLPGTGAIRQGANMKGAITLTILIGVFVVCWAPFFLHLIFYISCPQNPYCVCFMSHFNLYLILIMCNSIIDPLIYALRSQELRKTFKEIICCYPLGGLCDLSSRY
Chain of Melanocortin receptor 5 (P33032 whole entry): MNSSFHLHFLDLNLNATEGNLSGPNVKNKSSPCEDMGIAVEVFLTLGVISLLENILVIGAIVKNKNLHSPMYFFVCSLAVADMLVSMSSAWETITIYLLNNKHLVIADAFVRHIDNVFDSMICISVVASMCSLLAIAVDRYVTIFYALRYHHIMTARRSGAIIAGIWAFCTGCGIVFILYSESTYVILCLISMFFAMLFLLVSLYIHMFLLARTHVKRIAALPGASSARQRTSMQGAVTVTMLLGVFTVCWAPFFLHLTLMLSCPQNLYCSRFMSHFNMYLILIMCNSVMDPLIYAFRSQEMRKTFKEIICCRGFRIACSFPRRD
Chain of Melanocortin receptor 3 (P41968 whole entry): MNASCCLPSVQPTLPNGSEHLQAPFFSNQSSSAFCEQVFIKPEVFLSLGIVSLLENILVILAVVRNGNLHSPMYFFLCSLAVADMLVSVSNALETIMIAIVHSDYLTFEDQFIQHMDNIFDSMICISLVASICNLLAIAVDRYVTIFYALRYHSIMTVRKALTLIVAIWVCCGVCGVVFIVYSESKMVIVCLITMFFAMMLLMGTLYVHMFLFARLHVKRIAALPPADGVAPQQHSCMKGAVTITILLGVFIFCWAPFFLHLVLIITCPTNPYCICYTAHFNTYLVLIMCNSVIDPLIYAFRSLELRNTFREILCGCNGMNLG
Chain of Growth hormone secretagogue receptor type 1 (Q92847 whole entry): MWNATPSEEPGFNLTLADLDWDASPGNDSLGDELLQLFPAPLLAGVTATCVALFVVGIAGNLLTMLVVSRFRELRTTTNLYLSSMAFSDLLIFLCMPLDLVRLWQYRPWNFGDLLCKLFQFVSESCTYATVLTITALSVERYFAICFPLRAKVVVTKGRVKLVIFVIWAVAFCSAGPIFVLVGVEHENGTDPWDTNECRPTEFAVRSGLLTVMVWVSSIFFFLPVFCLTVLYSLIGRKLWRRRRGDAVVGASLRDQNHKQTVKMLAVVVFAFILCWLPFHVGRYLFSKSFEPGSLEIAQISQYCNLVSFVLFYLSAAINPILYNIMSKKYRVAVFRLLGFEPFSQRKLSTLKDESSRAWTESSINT

SMILES: CC(C)C[C@H](N)c1cccnc1N1CCN(C(=O)CCc2ccc(Cl)cc2Cl)CC1
- Ki (Melanocortin receptor 4 [1]): 890 nM

SMILES: CC(C)C[C@H](NCCN)c1cccc(F)c1N1CCN(C(=O)[C@@H](Cc2ccc(Cl)cc2Cl)N2CCCC2=O)CC1
- Intrinsic activity [2]: 107%
- Kp at 4 h [3]: 0.23
- Papp A→B [4]: 2 ×10⁻⁶ cm/s
- Cmax [5]: 552 ng/mL

SMILES: Cc1ccc([C@@H](CC(C)C)NC(=O)CCN(C)C)c(N2CCN(C(=O)[C@H](C)Cc3ccc(Cl)cc3Cl)CC2)n1
- Ki [6]: 6400 nM
- Cmax [7]: 60 ng/mL
- concentration at 4 h [8]: 29 ng/g
- Kp at 1 h [9]: 0.2
- AUC [10]: 517 ng·h/mL
- Ki (Melanocortin receptor 5): 1200 nM
- logD [11]: 3.3
- Vd [12]: 18.6 L/kg
- bioavailability [13]: 19.6%
- IC50 (Melanocortin receptor 4 [14]): 49 nM
- clearance [15]: 64.9 mL/min/kg
- Ki (Melanocortin receptor 4 [1]): 2.5 nM
- Ki (Melanocortin receptor 3): 3300 nM
- half-life [16]: 3.3 h
- Kp at 4 h [17]: 0.2
- concentration at 1 h [18]: 15 ng/g
- Tmax [19]: 2 h

SMILES: Cc1ccc(N2CCN(C(=O)[C@H](C)Cc3ccc(Cl)cc3)CC2)c([C@@H](N)CC(C)C)c1
- IC50 (Melanocortin receptor 4 [14]): 570 nM
- Papp A→B [4]: 1.8 ×10⁻⁶ cm/s
- AUC [20]: 1760 ng·h/mL

SMILES: CC(C)C[C@H](NC(=O)CN)c1cc(C(F)(F)F)ccc1N1CCN(C(=O)CCc2ccc(Cl)cc2Cl)CC1
- Activity [21]: 18%
- AUC [20]: 687 ng·h/mL

SMILES: CC(C)C[C@H](NC(=O)CN)c1cccnc1N1CCN(C(=O)[C@H](C)Cc2ccc(Cl)cc2Cl)CC1
- Ki (Melanocortin receptor 4 [1]): 39 nM

SMILES: CC(C)C[C@@H](NC(=O)CN)c1cccnc1N1CCN(C(=O)[C@H](C)Cc2ccc(Cl)cc2Cl)CC1
- bioavailability [22]: 12.6%
- concentration at 4 h [23]: 14 ng/g
- Kp at 4 h [3]: 0.15
- clearance [24]: 37.4 mL/min/kg
- Tmax [25]: 0.5 h
- AUC [20]: 551 ng·h/mL
- Ki (Melanocortin receptor 4 [1]): 6 nM
- Cmax [5]: 288 ng/mL
- Kp at 1 h [26]: 0.07
- concentration at 1 h [27]: 35 ng/g
- Vd [28]: 16.8 L/kg
- half-life [29]: 5.2 h

SMILES: CC(C)C[C@@H](N)c1cccnc1N1CCN(C(=O)CCc2ccc(Cl)cc2Cl)CC1
- Ki (Melanocortin receptor 4 [1]): 260 nM

SMILES: Cc1ccc(N2CCN(C(=O)[C@H](C)Cc3ccc(Cl)cc3)CC2)c([C@H](CC(C)C)NC(=O)CCN(C)C)c1
- Activity [21]: 34%
- Vd [30]: 4.1 L/kg
- Cmax [7]: 196 ng/mL
- concentration at 4 h [8]: 36 ng/g
- Kp at 1 h [9]: 0.2
- AUC [10]: 2360 ng·h/mL
- Ki (Melanocortin receptor 5): 710 nM
- logD [11]: 2.4
- bioavailability [13]: 19%
- IC50 (Melanocortin receptor 4 [14]): 160 nM
- Tmax [31]: 5.3 h
- clearance [32]: 15 mL/min/kg
- Ki (Melanocortin receptor 4 [1]): 3.7 nM
- Ki (Melanocortin receptor 3): 2800 nM
- half-life [33]: 3.1 h
- Kp at 4 h [17]: 0.3
- concentration at 1 h [18]: 12 ng/g

SMILES: COc1cc(Cl)ccc1CC(C)C(=O)N1CCN(c2ccc(C(F)(F)F)cc2[C@@H](N)CC(C)C)CC1 (stereo not given in full)
- logD [11]: 4.5
- AUC [20]: 249 ng·h/mL

SMILES: CC(C)C[C@H](N)c1cc(C(F)(F)F)ccc1N1CCN(C(=O)CCc2ccc(Cl)cc2Cl)CC1
- Ki (Melanocortin receptor 4 [1]): 75 nM

SMILES: Cc1ccc(N2CCN(C(=O)[C@@H](Cc3ccc(Cl)cc3Cl)N3CCCC3=O)CC2)c([C@H](CC(C)C)NC(=O)CCN(C)C)c1
- Vd [30]: 8.8 L/kg
- Cmax [7]: 40 ng/mL
- concentration at 4 h [8]: 15 ng/g
- Kp at 1 h [9]: 0.2
- AUC [10]: 393 ng·h/mL
- logD [11]: 3.9
- bioavailability [13]: 8.7%
- Tmax [31]: 4 h
- clearance [32]: 38.7 mL/min/kg
- half-life [33]: 2.6 h
- Kp at 4 h [17]: 0.3
- concentration at 1 h [18]: 1.5 ng/g

SMILES: CC(C)C[C@@H](N)c1cccnc1N1CCN(C(=O)C(C)Cc2ccc(Cl)cc2Cl)CC1 (stereo not given in full)
- Ki (Melanocortin receptor 4 [1]): 36 nM

SMILES: Cc1ccc([C@H](N)CC(C)C)c(N2CCN(C(=O)[C@H](C)Cc3ccc(Cl)cc3Cl)CC2)n1
- Ki (Melanocortin receptor 4 [1]): 44 nM
